Experimental findings from the EternaBench riboswitch data are described below.

The term apparent Kd denotes a dissociation constant that holds for the conditions of the assay.

The data set concerns MS2 coat protein. In words: apparent Kd, MS2 coat protein; higher = weaker binding; RNA-MaP array; theophylline 2 mM where present. A digest of the protocol:
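Stalled E. coli RNA polymerase produced the designs on Illumina sequencing-chip clusters. SNAP-549-labelled MS2 coat protein was added from 0.7 or 1.5 nM, doubling to 3 µM, without and then with constant ligand, in 100 mM Tris-HCl pH 7.5, 80 mM KCl, 4 mM MgCl2, BSA, DTT, yeast tRNA and Tween-20. The apparent Kd is the median of filtered per-cluster fits of green signal normalised to red-channel RNA signal and control-cluster median Fmax.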

Setting [1] is: designed as: OFF switch for theophylline, no ligand.
The mark [2] stands for this setting: ligand present: theophylline, designed as: OFF switch for theophylline.
The mark [3] stands for this setting: designed as: ON switch for theophylline, no ligand.
Setting [4] is: ligand present: theophylline, designed as: ON switch for theophylline.

For “UGACAUUGCUCAGAUACCAGACGUGAGGAUCACCCACGUGCCAACAUGAGGAUCACCCAUGUCCCUUGGCAGCUGAGCAAUGUCU”, the “apparent Kd” value under setting [1] came out at 15.7 nM and the “apparent Kd” value under setting [2] was 183 nM.

“CGGUUUGUGAUGGAUACCAGCAGAGAAAAUGUUUAUCCUGACAUGAGGAUCACCCAUGUGUGCCCUUGGCAGCUGUUGUGGGCUG”: the “apparent Kd” value is, setting by setting: under setting [1], 56.2 nM; under setting [2], 75.3 nM.

As to “UUUUAAGGGAUCGGUGCUGGUAGCAGAGAUACCAGAGUAAUGAUACUCCCUUGGCAGCUCAGUACAUGAGGAUCACCCAUGUUUU”, the “apparent Kd” value amounted to 17.4 nM under setting [1] and 25.9 nM under setting [2].

Turning to “ACGCUGAUUGAUUACAAUCAGCGAAAAGAUACCAGUGGGUAAUCCCACCCUUGGCAGCUUAAACAUGAGGAUCACCCAUGUGGUA”, the “apparent Kd” value runs as follows: under setting [3], 74.5 nM; under setting [4], 123 nM.

Regarding “AGUCUAUGGAGAGAUACCAGUGAGAGCCAUAGACAUGAGGAUCACCCAUGUGACAUGGAUCACCCUUGGCAGCUCAACGAGCUCU”, the “apparent Kd” value reads like this: under setting [3], 126 nM; under setting [4], 20.2 nM.

Take “AGCAGUACAACAGAUACCAGACUUUUCAUGCCUUUAAUUACAUGAGGAUCACCCAUGUUUGUCCCUUGGCAGCUGUUGUACUGCA”: the “apparent Kd” value runs as follows: under setting [1], 41.9 nM; under setting [2], 111 nM.

Turning to “CGAGUUCGCUGAUGGGCUACGUCAGGUGAUACCAGCCACUCCCGCGGCCCUUGGCAGCACAUGAGGAUCACCCAUGUAGAGCUUG”, the “apparent Kd” value reads like this: under setting [1], 13.6 nM; under setting [2], 238 nM.

“AAUAUAAGUGUAAUUUUAUGUAUCUCUGAUACCAGACCCUCAUGUGUCCCUUGGCAGCAGUAACAUGAGGAUCACCCAUGUAAAA”: the “apparent Kd” value was determined as 65.4 nM under setting [3] and 310 nM under setting [4].

In the case of “UAUAACAUGAGGAUCACCCAUGUAAGUGAUACCAGAUAAAUAAUAGUCCCUUGGCAGCAUAUUGGGAAAGUGUAUAAUAUAUAUU”, the “apparent Kd” value is, setting by setting: under setting [3], 52.2 nM; under setting [4], 57 nM.

As for “GAUACCAUGAUCCUCCUGGUAUCGGCUGAUACCAGCCAGCUGACUGGCCCUUGGCAGCAGCAUACAUGAGGAUCACCCAUGUUAA”, the “apparent Kd” value was 88.3 nM under setting [3] and 267 nM under setting [4].

In the case of “CUAGGAAACUAGUAAGGGUGGUAUAGAGAUACCAGUACAGAAAUGUACCCUUGGCAGCUCACUGCAACAUGAGGAUCACCCAUGU”, the “apparent Kd” value under setting [1] is 32.3 nM and the “apparent Kd” value under setting [2] worked out at 102 nM.

As to “AUUAAUAGUUGUGAUACCAGACGAACAUGAGGAUCACCCAUGUAACUUAAGAGUGUUGAUGUCCCUUGGCAGCACUGUUUAGUUA”, the “apparent Kd” value came to 108 nM under setting [3] and 87.8 nM under setting [4].

Regarding “AUUCCAUUGGUGCAGUUGUUAAAUGGCGAUACCAGCGUGGAAACACGCCCUUGGCAGCGCCAAAACAUGAGGAUCACCCAUGUUA”, the “apparent Kd” value is, setting by setting: under setting [1], 61 nM; under setting [2], 120 nM.

Consider “AAUUGGGUUGGUGAGGUGGUUGGAGGCGAUACCAGCGUGGAAACACGCCCUUGGCAGCGCCAGGACAUGAGGAUCACCCAUGUUC”, for which the “apparent Kd” value is, setting by setting: under setting [1], 22.7 nM; under setting [2], 35.2 nM.

Turning to “CGGUUUGUGAUGGAUACCAGCAGAGUGAAUGUUUAUCCUGACAUGAGGAUCACCCAUGUGUGCCCUUGGCAGCUGUUGUGGGCUG”, the “apparent Kd” value runs as follows: under setting [1], 63.5 nM; under setting [2], 89.4 nM.

In the case of “GAGCUGAUGUAGAAAUUUUAUUUAUGAGAUACCAGUACAGAAAUGUACCCUUGGCAGCUCAAUUUUACAUGAGGAUCACCCAUGU”, the “apparent Kd” value reads like this: under setting [1], 12.1 nM; under setting [2], 13.4 nM.

Take “UGCAUCAUAAUCAUGUUGGUGCUAGGUGAUACCAGCAUCGAAAGAUGCCCUUGGCAGCACCAACAUGAGGAUCACCCAUGUAAUA”: the “apparent Kd” value worked out at 114 nM under setting [3] and 337 nM under setting [4].

Consider “GGUGGCGGGACUGAUACCAGCCACCACCGAUAGACCACAUGAGGAUCACCCAUGUUGGGUGGCCCUUGGCAGCAGUCUUGCUGCU”, for which the “apparent Kd” value is 542 nM under setting [3] and 630 nM under setting [4].

Consider “AUAACAUGAGGAUCACCCAUGUAGAGUGAUACCAGACUAUGUAAUGUCCCUUGGCAGCACAAGUAAAGUUAUAAAUAAUGAUAGA”, for which the “apparent Kd” value is, setting by setting: under setting [3], 157 nM; under setting [4], 27.2 nM.

Consider “ACAUGAGGAUCACCCAUGUUCCUCAUUGAUACCAGUGAAAGAAGACGCCCUUGGCAGCGAGAAGAAGAAGAAGAAGUUUUUUUUU”, for which the “apparent Kd” value under setting [1] came out at 606 nM and the “apparent Kd” value under setting [2] was found to be 1340 nM.

In the case of “CCUAUGACAUGAGGAUCACCCAUGUUGGAUACCAGCGCAUGAGGACGCCCUUGGCAGCCAAUGAACAUGAGGAUACAUGAGGAUC”, the “apparent Kd” value was found to be 44.5 nM under setting [3] and 185 nM under setting [4].

“AUGUCAUUGGUGUAGCUGUGAAGUGGCGAUACCAGCGUGGAAACACGCCCUUGGCAGCGCCAAAACAUGAGGAUCACCCAUGUUA”: the “apparent Kd” value reads like this: under setting [1], 22.3 nM; under setting [2], 156 nM.
